Assay results reported in ChEMBL document CHEMBL4406834, “Phenylthiazoles with nitrogenous side chain: An approach to overcome molecular obesity” (Eur J Med Chem, 2019).
Converted amounts (≈) assume the structure as drawn.

Key:
[1] = system: Streptococcus pneumoniae; assay: Bactericidal activity against methicillin-resistant Streptococcus pneumoniae ATCC 700677 incubated for 18 to 20 hrs followed by replating on tryptic soy agar plate and further incubated for 18 to 24 hrs by CLSI-based broth microdilution assay; assay type: functional
Method in brief: (§1)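 MBC: after the broth microdilution MIC (CAMHB, ~5 × 10^5 CFU/mL, 37 °C, 18-20 h), 4 µL from wells without growth plated onto tryptic soy agar. Plates incubated 37 °C for 18-20 h. MBC is the lowest concentration giving 99.9% reduction in growth.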

[2] = system: Streptococcus pneumoniae; assay: Bactericidal activity against cephalosporin-resistant Streptococcus pneumoniae ATCC 51916 incubated for 18 to 20 hrs followed by replating on tryptic soy agar plate and further incubated for 18 to 24 hrs by CLSI-based broth microdilution assay; assay type: functional; method in brief: as §1
[3] = system: Listeria monocytogenes; assay: Bactericidal activity against Listeria monocytogenes ATCC 19111 incubated for 18 to 20 hrs followed by replating on tryptic soy agar plate and further incubated for 18 to 24 hrs by CLSI-based broth microdilution assay; assay type: functional
[4] = system: Enterococcus faecium; assay: Bactericidal activity against vancomycin-resistant Enterococcus faecium ATCC 700221 incubated for 18 to 20 hrs followed by replating on tryptic soy agar plate and further incubated for 18 to 24 hrs by CLSI-based broth microdilution assay; assay type: functional; method in brief: as §1
[5] = system: Enterococcus faecalis; assay: Bactericidal activity against vancomycin-resistant Enterococcus faecalis ATCC 51299 incubated for 18 to 20 hrs followed by replating on tryptic soy agar plate and further incubated for 18 to 24 hrs by CLSI-based broth microdilution assay; assay type: functional; method in brief: as §1
[6] = system: Staphylococcus epidermidis; assay: Bactericidal activity against methicillin-resistant Staphylococcus epidermidis NRS101 incubated for 18 to 20 hrs followed by replating on tryptic soy agar plate and further incubated for 18 to 24 hrs by CLSI-based broth microdilution assay; assay type: functional
[7] = system: Streptococcus pneumoniae; assay: Antibacterial activity against methicillin-resistant Streptococcus pneumoniae ATCC 700677 after 18 to 20 hrs by CLSI-based broth microdilution assay; assay type: functional
Method in brief: (§2)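 Broth microdilution per CLSI. Strains grown aerobically overnight on tryptone soy agar at 37 °C, adjusted to 0.5 McFarland, then diluted in cation-adjusted Mueller-Hinton broth to about 5 × 10^5 CFU/mL. Compounds (10 mg/mL DMSO stocks) serially diluted. Incubated aerobically at 37 °C for 18-20 h. MIC is the lowest concentration with no visible growth.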

[8] = system: Listeria monocytogenes; assay: Antibacterial activity against Listeria monocytogenes ATCC 19111 after 18 to 20 hrs by CLSI-based broth microdilution assay; assay type: functional
[9] = system: Streptococcus pneumoniae; assay: Antibacterial activity against cephalosporin-resistant Streptococcus pneumoniae ATCC 51916 after 18 to 20 hrs by CLSI-based broth microdilution assay; assay type: functional; method in brief: as §2
[10] = system: Enterococcus faecium; assay: Antibacterial activity against vancomycin-resistant Enterococcus faecium ATCC 700221 after 18 to 20 hrs by CLSI-based broth microdilution assay; assay type: functional; method in brief: as §2
[11] = system: Staphylococcus aureus; assay: Bactericidal activity against vancomycin-resistant Staphylococcus aureus 12 incubated for 18 to 20 hrs followed by replating on tryptic soy agar plate and further incubated for 18 to 24 hrs by CLSI-based broth microdilution assay; assay type: functional; method in brief: as §1
[12] = system: Staphylococcus aureus; assay: Bactericidal activity against vancomycin-resistant Staphylococcus aureus 10 incubated for 18 to 20 hrs followed by replating on tryptic soy agar plate and further incubated for 18 to 24 hrs by CLSI-based broth microdilution assay; assay type: functional; method in brief: as §1
[13] = system: Staphylococcus aureus; assay: Bactericidal activity against methicilline-resistant Staphylococcus aureus NRS386 USA700 incubated for 18 to 20 hrs followed by replating on tryptic soy agar plate and further incubated for 18 to 24 hrs by CLSI-based broth microdilution assay; assay type: functional; method in brief: as §1
[14] = system: Staphylococcus aureus; assay: Bactericidal activity against methicilline-resistant Staphylococcus aureus NRS385 USA500 incubated for 18 to 20 hrs followed by replating on tryptic soy agar plate and further incubated for 18 to 24 hrs by CLSI-based broth microdilution assay; assay type: functional; method in brief: as §1
[15] = system: Staphylococcus aureus; assay: Bactericidal activity against methicilline-resistant Staphylococcus aureus NRS384 USA300 incubated for 18 to 20 hrs followed by replating on tryptic soy agar plate and further incubated for 18 to 24 hrs by CLSI-based broth microdilution assay; assay type: functional; method in brief: as §1
[16] = system: Staphylococcus aureus; assay: Bactericidal activity against methicilline-resistant Staphylococcus aureus NRS123 USA400 incubated for 18 to 20 hrs followed by replating on tryptic soy agar plate and further incubated for 18 to 24 hrs by CLSI-based broth microdilution assay; assay type: functional; method in brief: as §1
[17] = system: Staphylococcus aureus; assay: Bactericidal activity against methicilline-resistant Staphylococcus aureus NRS-119 incubated for 18 to 20 hrs followed by replating on tryptic soy agar plate and further incubated for 18 to 24 hrs by CLSI-based broth microdilution assay; assay type: functional; method in brief: as §1
[18] = system: Staphylococcus aureus; assay: Bactericidal activity against Staphylococcus aureus ATCC BAA42 incubated for 18 to 20 hrs followed by replating on tryptic soy agar plate and further incubated for 18 to 24 hrs by CLSI-based broth microdilution assay; assay type: functional; method in brief: as §1
[19] = system: Staphylococcus aureus; assay: Antibacterial activity against vancomycin-resistant Staphylococcus aureus 12 after 18 to 20 hrs by CLSI-based broth microdilution assay; assay type: functional; method in brief: as §2
[20] = system: Staphylococcus aureus; assay: Antibacterial activity against methicilline-resistant Staphylococcus aureus NRS386 USA700 after 18 to 20 hrs by CLSI-based broth microdilution assay; assay type: functional; method in brief: as §2
[21] = system: Staphylococcus aureus; assay: Antibacterial activity against methicilline-resistant Staphylococcus aureus NRS384 USA300 after 18 to 20 hrs by CLSI-based broth microdilution assay; assay type: functional; method in brief: as §2
[22] = system: Staphylococcus aureus; assay: Antibacterial activity against methicilline-resistant Staphylococcus aureus NRS123 USA400 after 18 to 20 hrs by CLSI-based broth microdilution assay; assay type: functional; method in brief: as §2
[23] = system: Staphylococcus aureus; assay: Antibacterial activity against methicilline-resistant Staphylococcus aureus NRS-119 after 18 to 20 hrs by CLSI-based broth microdilution assay; assay type: functional; method in brief: as §2
[24] = system: Staphylococcus aureus; assay: Antibacterial activity against methicilline-sensitive Staphylococcus aureus NRS-107 after 18 to 20 hrs by CLSI-based broth microdilution assay; assay type: functional; method in brief: as §2
[25] = system: Staphylococcus aureus; assay: Antibacterial activity against Staphylococcus aureus ATCC BAA42 after 18 to 20 hrs by CLSI-based broth microdilution assay; assay type: functional; method in brief: as §2
[26] = Aqueous solubility of the compound in phosphate buffered saline assessed as concentration that produces no precipitate measured as OD at 540 nm; assay type: physicochemical
[27] = system: Escherichia coli; assay: Antibacterial activity against TolC-deficient Escherichia coli JW55031; assay type: functional
[28] = system: Escherichia coli; assay: Antibacterial activity against Escherichia coli ATCC 25922; assay type: functional
[29] = system: Pseudomonas aeruginosa; assay: Antibacterial activity against Pseudomonas aeruginosa ATCC 15442; assay type: functional
[30] = system: Acinetobacter baumannii; assay: Bactericidal activity against Acinetobacter baumannii ATCC 19606; assay type: functional; conditions: ATCC 19606 = CIP 70.34 = JCM 6841
[31] = system: Escherichia coli; assay: Bactericidal activity against TolC-deficient Escherichia coli JW55031; assay type: functional
[32] = system: Escherichia coli; assay: Bactericidal activity against Escherichia coli ATCC 25922; assay type: functional
[33] = system: Klebsiella pneumoniae; assay: Bactericidal activity against Klebsiella pneumoniae BAA-1706; assay type: functional
[34] = system: Pseudomonas aeruginosa; assay: Bactericidal activity against Pseudomonas aeruginosa ATCC 27853; assay type: functional
[35] = system: Pseudomonas aeruginosa; assay: Bactericidal activity against Pseudomonas aeruginosa ATCC 15442; assay type: functional
[36] = Safety index, ratio of non-toxic concentration for human Caco2 cells to MIC for methicillin-resistant Staphylococcus aureus NRS384 USA300; assay type: toxicity
Method in brief: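 Caco-2 cells exposed to compound in triplicate at 32, 64 and 128 µg/mL for 2 h, then MTS reagent for 4 h, absorbance at OD490. Viability expressed as percent of DMSO control. Highest non-toxic concentration divided by the broth microdilution MIC against MRSA USA300.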

C/C(=N\NC(=N)N)c1sc(-c2ccc(N3CCCCC3)cc2)nc1C
MBC [1]: 16 µg/mL (≈ 44.9 µM) | MBC [2]: 16 µg/mL (≈ 44.9 µM) | MBC [3]: 16 µg/mL (≈ 44.9 µM) | MBC [4]: 32 µg/mL (≈ 89.8 µM) | MBC [5]: 64 µg/mL (≈ 180 µM) | MBC [6]: 8 µg/mL (≈ 22.4 µM) | MIC [7]: 8 µg/mL (≈ 22.4 µM) | MIC [8]: 8 µg/mL (≈ 22.4 µM) | MIC [9]: 8 µg/mL (≈ 22.4 µM) | MIC [10]: 8 µg/mL (≈ 22.4 µM) | MBC [11]: 16 µg/mL (≈ 44.9 µM) | MBC [12]: 16 µg/mL (≈ 44.9 µM) | MBC [13]: 16 µg/mL (≈ 44.9 µM) | MBC [14]: 32 µg/mL (≈ 89.8 µM) | MBC [15]: 16 µg/mL (≈ 44.9 µM) | MBC [16]: 16 µg/mL (≈ 44.9 µM) | MBC [17]: 16 µg/mL (≈ 44.9 µM) | MBC [18]: 16 µg/mL (≈ 44.9 µM) | MIC [19]: 4 µg/mL (≈ 11.2 µM) | MIC [20]: 4 µg/mL (≈ 11.2 µM) | MIC [21]: 4 µg/mL (≈ 11.2 µM) | MIC [22]: 8 µg/mL (≈ 22.4 µM) | MIC [23]: 4 µg/mL (≈ 11.2 µM) | MIC [24]: 4 µg/mL (≈ 11.2 µM) | MIC [25]: 4 µg/mL (≈ 11.2 µM) | solubility kinetic [26]: 480 µM (≈ 171 µg/mL) | MIC [27]: 32 µg/mL (≈ 89.8 µM) | MIC [28]: 64 µg/mL (≈ 180 µM) | MIC [29]: > 64 µg/mL | MBC [30]: 64 µg/mL (≈ 180 µM) | MBC [31]: 32 µg/mL (≈ 89.8 µM) | MBC [32]: 64 µg/mL (≈ 180 µM) | MBC [33]: 64 µg/mL (≈ 180 µM) | MBC [34]: > 64 µg/mL | MBC [35]: > 64 µg/mL | selectivity ratio [36]: 16

C/C(=N\NC(=N)N)c1sc(-c2ccc(N3CCCC(C)C3)cc2)nc1C (configuration not stated)
MBC [1]: 32 µg/mL (≈ 86.4 µM) | MBC [2]: 16 µg/mL (≈ 43.2 µM) | MBC [3]: 8 µg/mL (≈ 21.6 µM) | MBC [4]: 32 µg/mL (≈ 86.4 µM) | MBC [5]: 32 µg/mL (≈ 86.4 µM) | MBC [6]: 8 µg/mL (≈ 21.6 µM) | MIC [7]: 8 µg/mL (≈ 21.6 µM) | MIC [8]: 2 µg/mL (≈ 5.4 µM) | MIC [9]: 8 µg/mL (≈ 21.6 µM) | MIC [10]: 4 µg/mL (≈ 10.8 µM) | MBC [11]: 8 µg/mL (≈ 21.6 µM) | MBC [12]: 16 µg/mL (≈ 43.2 µM) | MBC [13]: 8 µg/mL (≈ 21.6 µM) | MBC [14]: 16 µg/mL (≈ 43.2 µM) | MBC [15]: 16 µg/mL (≈ 43.2 µM) | MBC [16]: 16 µg/mL (≈ 43.2 µM) | MBC [17]: 16 µg/mL (≈ 43.2 µM) | MBC [18]: 16 µg/mL (≈ 43.2 µM) | MIC [19]: 8 µg/mL (≈ 21.6 µM) | MIC [20]: 8 µg/mL (≈ 21.6 µM) | MIC [21]: 4 µg/mL (≈ 10.8 µM) | MIC [22]: 8 µg/mL (≈ 21.6 µM) | MIC [23]: 8 µg/mL (≈ 21.6 µM) | MIC [24]: 8 µg/mL (≈ 21.6 µM) | MIC [25]: 8 µg/mL (≈ 21.6 µM) | solubility kinetic [26]: 435 µM (≈ 161 µg/mL) | MIC [27]: 8 µg/mL (≈ 21.6 µM) | MIC [28]: 16 µg/mL (≈ 43.2 µM) | MIC [29]: > 64 µg/mL | MBC [30]: 32 µg/mL (≈ 86.4 µM) | MBC [31]: 16 µg/mL (≈ 43.2 µM) | MBC [32]: 32 µg/mL (≈ 86.4 µM) | MBC [33]: 32 µg/mL (≈ 86.4 µM) | MBC [34]: > 64 µg/mL | MBC [35]: > 64 µg/mL | selectivity ratio [36]: 8
